EphB4 antag: EphB4-ephrin-B2 interaction antagonism. 97,000 tested, 0.15% active. EphB4 LBD / TNYL-RAW-Alexa532 peptide, fluorescence polarization. inhibition, % at 7 µM. P54760;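 active = inhibition above the screen-wide mean inhibition plus 3 SD, cut at about 15% in these data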;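 note: 0% = DMSO wells and 100% = excess unlabeled TNYL-RAW peptide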
Cav3 T inh: inhibitors of human Cav3.2 T-type calcium channel | B-score at 10 µM | 100,000 tested, 4% active | O95180 | Cav3.2-expressing cells, Fluo-4 calcium fluorescence FDSS; hits give low values;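 active = single-dose well whose peak fluorescence ratio is a statistical outlier from its plate by either plate-standardised score or position-corrected B-score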
DAT uptake mod: modulates human dopamine transporter uptake under cocaine | Q01959 | LLC-PK1 hDAT cells, [14C]-dopamine uptake with cocaine IC80; actives deviate in either direction | B-score at 10 µM | 110,000 tested, 1.3% active;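 active = Z score or B-score, a plate-position-corrected score, falls beyond the plate's 99.7% confidence bounds, in either direction; inactive = both scores lie inside the 99.7% bounds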;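 note: scored against the spread of the other compound wells on the same plate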
HIV Rev-RRE inh: disrupts HIV-1 Rev binding to RRE RNA; P05866; Rev peptide-RRE RNA binding, FRET; inhibition, % at 8 µM; 97,000 tested, 0.79% active;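 active = inhibition above the screen-wide mean plus 3 SD, cut at about 35% in these data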;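 note: 0% = median DMSO wells and 100% = median Neomycin B control wells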
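Assay system: labelled RRE RNA duplex and labelled Rev peptide / Medium: HEPES pH 7.5 salt buffer with EDTA / Reagent: labelled Rev peptide / Schedule: 5 + 15 min at 25 °C / Signal: FRET, excitation 480 nm, emission 540 nm donor and 671 nm acceptor / Benchmarks: DMSO and neomycin B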
* = called active by the depositor; · = no result shown; [ ] = another dose, or the depositor's remark. An excerpt weighted towards active compounds, which were near 5.4% of everything screened.

SMILES | EphB4 antag | Cav3 T inh | DAT uptake mod | HIV Rev-RRE inh
C#CCOCCOCCOCCNc1nc(N2CCOCC2)nc(N2CCN(C(=O)[C@H](CCC(=O)O)n3cc(C(N)Cc4ccc(O)cc4)nn3)CC2)n1 (stereo partly specified) | · | 1.2 | -0.9 | ·
O=C(Nc1nc2ccccc2s1)C1CC(=O)N(c2ccc(Br)cc2)C1 (stereo unspecified) | -8 | -3.1 | -0.057 | 19
CSC(=NC#N)N1CCN(c2ccc(Cl)cc2)CC1 | 3 | -0.39 | 2.3 | 1
COc1ccc(OC)c(S(=O)(=O)NCc2cn3c(C)csc3n2)c1 | 1 | 0.13 | -0.031 | 8
CC1=C(C(=O)Nc2ccccc2F)C(c2ccsc2)C2=C(CC(c3ccccc3)CC2=O)N1 (stereo unspecified) | -9 | -6.5* | 1.2 | 1
Oc1ccc(Cl)cc1/C=N/c1nccs1 | 1 | -3.4* | 0.23 | 9
Cc1ccccc1C(=O)N1CCN(c2ncnc3c2cnn3-c2ccccc2)CC1 | 2 | 1.5 | -5.3* | 0
O=c1[nH]c2cc3c(cc2cc1C(c1nnnn1Cc1ccccc1)N1CCCCCC1)OCCO3 (stereo unspecified) | -2 | 0.27 | -0.027 | 41*
C=CCc1ccc(OCCCCCN2CCOCC2)c(OC)c1 | 2 | · | 0.024 | 2
COC(=O)c1ccccc1NC(=O)c1cc2ncc(Br)cn2n1 | -6 | · | -2.3* | -1
C1COC(NC(C2CC2)C2CC2)=N1 | · | 0.13 | 0.31 | ·
CCCn1c(SCc2ccon2)nc2ccccc2c1=O | 1 | -2.4 | -2.3 | 9
Cc1nc(N2CCN(C)CC2)[nH]c(=O)c1Cc1cccc2ccccc12 | -4 | 1.7 | 2.5* | 8
COCCn1c(C)cc(C2=NNC(=Nc3ccccc3F)SC2)c1C | 4 | -4.4* | 1.1 | -1
Cc1ccc(Nc2nc(CSc3nnnn3C)cs2)cc1 | -1 | 0.11 | 1.7 | 1
CC(Oc1ccc(Cl)cc1)c1ccnn1S(=O)(=O)c1ccccc1 (stereo unspecified) | -3 | -6.1* | -0.13 | 14
O=c1c2ccccc2c(C=NCCc2ccccc2)c(O)n1Cc1ccccc1 | 4 | -3.9* | 0.45 | 8
CCCCN1C(=O)C2NN=C(C(=O)OC)C2C1=O (stereo unspecified) | -7 | 0.53 | -1.8 | 6
O=C1c2ccccc2CC1(Cc1ccccc1)Cc1ccccc1 | -4 | -2.2 | 0.35 | 19
Cc1cc(C)nc(SCc2nnc(SCC(=O)Nc3c(C)cccc3C)o2)n1 | -5 | 0.67 | 0.98 | -1
Cc1ccc(NCc2nnc(SCC(=O)NCc3ccco3)n2CC2CCCO2)cc1Cl (stereo unspecified) | 3 | -1.6 | 0.77 | 5
O=C1CC(=O)N(Cc2ccco2)C(=S)N1 | 1 | 0.36 | -1.3 | 77*
CCCCOC(=O)Cn1c(=O)n(CC(=O)OCCCC)c2ccccc21 | -3 | -6.4* | -0.08 | 0
Cc1cc2occ(CC(=O)Nc3nnc(C4CC4)s3)c2cc1C | 1 | 0.036 | 0.58 | 13
CCOc1cc(C(=S)N2CCCCC2)ccc1OS(=O)(=O)c1ccc(Cl)cc1 | -7 | -5* | -0.26 | 0
SMILES | EphB4 antag | Cav3 T inh | DAT uptake mod | HIV Rev-RRE inh
CCCNC(=O)N1CCN(S(=O)(=O)c2ccc(C)c(C)c2)CC1 | 1 | 0.23 | -0.39 | -1
COc1ccc(CCNC(=O)CCC(=O)N2CCN(S(=O)(=O)c3ccc(Cl)cc3)CC2)cc1OC | 6 | -0.24 | 2.4 | 9
CC1CCC(C(C)C)C(OC(=O)COC(=O)c2cccn2C)C1 (stereo unspecified) | 1 | -4.3 | -0.96 | 12
COc1ccc(OC)c(C(c2nnnn2C2CCCC2)N2CCc3ccccc3C2)c1 (stereo unspecified) | -1 | · | · | 10
O=C(CSc1nccc2ccccc12)N1CCN(c2ccccn2)CC1 | 4 | · | · | 8
COC(=O)c1ccccc1NC(=O)c1noc2c1CCCC2 | · | 0.75 | -1.6 | ·
NC(=O)/C(=C/c1ccco1)NC(=O)/C=C/c1ccccc1 | -8 | -0.09 | -0.33 | 1
COc1cccc(CNc2ccc(N3CCC(C)CC3)cc2)c1OC | 0 | -7.7* | 0.16 | 2
COc1cc([N+](=O)[O-])ccc1NC(=O)CCCOc1ccc(C)cc1 | -3 | -0.5 | 0.57 | 20
CCOC(=O)/C=c1\s/c(=C\c2ccc3c(c2)OCCO3)c(=O)n1CC(=O)NCC1CCCO1 (stereo unspecified) | 4 | -0.46 | 0.012 | 13
CCOc1ccccc1C1NC(=O)NC(C)=C1C(=O)OC1CCCC1C (stereo unspecified) | 10 | -5.3* | 0.059 | 6
Cc1sc2ncnc(Oc3ccc(-n4ccnc4)cc3)c2c1C | · | -2.2 | 2.5* | ·
O=c1oc2cc(Cl)ccc2n1CSc1nc2ccccc2s1 | -4 | -3.8 | 0.025 | 9
Cc1sc2ncnc(NCCc3ccc(S(N)(=O)=O)cc3)c2c1C | -2 | · | · | -2
Clc1ccc(C(c2nnnn2C2CCCC2)N2CCN(c3nc4ccccc4s3)CC2)cc1 (stereo unspecified) | 2 | -8.1* | -0.0036 | 5
Cc1cccc(CSc2nc3sc(C)c(C)c3c(=O)n2Cc2ccco2)c1 | 7 | -4.2* | 1.3 | -2
O=C(Nc1ccccc1C(=O)N1CCOCC1)c1noc2c1CCCC2 | 4 | -0.059 | 3* | 6
COc1ccc2oc(=O)c(-c3nnc(NCc4ccco4)s3)cc2c1 | 11 | -1.5 | 0.4 | 43*
CC(C)(C)c1csc(SCC(=O)Nc2ccc(Cl)cn2)n1 | 0 | -3.4 | -0.33 | 14
Cc1[nH]n(-c2ccccc2)c(=O)c1C1(C(F)(F)F)C(=O)N(c2ccccc2)C2=C1C(=O)CC(C)(C)C2 (stereo unspecified) | -4 | -0.23 | -0.93 | -5
CC1CCN(S(=O)(=O)c2cccc(C(=O)Nc3ccccn3)c2)CC1 | -3 | -0.38 | 0.85 | 6
CCCCn1nc(-c2ccccc2)c2nc3ccccc3nc21 | 4 | -7.3* | 0.046 | 97*[fluorescence artefact?]
CCCCCCCCS(=O)c1sc2nc3c(cc2c1N)CCCC3 (stereo unspecified) | -4 | -4.8* | 0.69 | 0
COc1ccc(Cn2c(CCC(=O)Nc3ccccc3)nc3cccnc32)cc1 | 0 | 1.9 | 0.1 | 8
COc1ccc(CNC(=O)CN(CC2CCCO2)C(=O)CNS(=O)(=O)c2ccc(F)cc2)cc1 (stereo unspecified) | · | -6.2* | 0.77 | ·
SMILES | EphB4 antag | Cav3 T inh | DAT uptake mod | HIV Rev-RRE inh
Cc1ccc(-c2nc3ccccn3c2NCc2ccc3c(c2)OCO3)cc1 | 6 | -4.4* | 0.5 | 9
Cc1ccc(NCc2nnc(SCc3ccc(C#N)cc3)n2Cc2ccco2)c(C)c1 | 2 | -6.5* | 2.8 | 4
CN1/C(=C/C=C(/C#N)C(N)=O)C(C)(C)c2ccccc21 | 2 | -0.63 | -0.73 | 47*
CCOC(=O)N1CCN(C(=O)C(NC(=O)C2CCC(C)CC2)C(C)C)CC1 (stereo unspecified) | 0 | 0.75 | 1.1 | -4
Nn1c(Nc2ccccc2)nc2sc3c(c2c1=O)CCC3 | -2 | -0.047 | 3.7* | 8
C=C1/C(=C\C=C2/CCC[C@]3(C)[C@@H]([C@H](C)/C=C/[C@@H](O)C4CC4)CC[C@@H]23)C[C@@H](O)C[C@@H]1O | · | -0.18 | 1.4 | ·
